In ChEMBL document CHEMBL4265908, “Structure-activity and structure-property relationships of novel Nrf2 activators with a 1,2,4-oxadiazole core and their therapeutic effects on acetaminophen (APAP)-induced acute liver injury” (Eur J Med Chem, 2018):

How the values were obtained:
Type in all cases: cell-based
[1] = molecular target: T1, Nuclear factor erythroid 2-related factor 2 (Homo sapiens) (UniProt Q16236); assay: Activation of Nrf2 in human HepG2-ARE-C8 cells assessed as induction of ARE-mediated luciferase activity at 80 uM after 24 hrs by luciferase reporter gene assay relative to control
T1 sequence (whole entry): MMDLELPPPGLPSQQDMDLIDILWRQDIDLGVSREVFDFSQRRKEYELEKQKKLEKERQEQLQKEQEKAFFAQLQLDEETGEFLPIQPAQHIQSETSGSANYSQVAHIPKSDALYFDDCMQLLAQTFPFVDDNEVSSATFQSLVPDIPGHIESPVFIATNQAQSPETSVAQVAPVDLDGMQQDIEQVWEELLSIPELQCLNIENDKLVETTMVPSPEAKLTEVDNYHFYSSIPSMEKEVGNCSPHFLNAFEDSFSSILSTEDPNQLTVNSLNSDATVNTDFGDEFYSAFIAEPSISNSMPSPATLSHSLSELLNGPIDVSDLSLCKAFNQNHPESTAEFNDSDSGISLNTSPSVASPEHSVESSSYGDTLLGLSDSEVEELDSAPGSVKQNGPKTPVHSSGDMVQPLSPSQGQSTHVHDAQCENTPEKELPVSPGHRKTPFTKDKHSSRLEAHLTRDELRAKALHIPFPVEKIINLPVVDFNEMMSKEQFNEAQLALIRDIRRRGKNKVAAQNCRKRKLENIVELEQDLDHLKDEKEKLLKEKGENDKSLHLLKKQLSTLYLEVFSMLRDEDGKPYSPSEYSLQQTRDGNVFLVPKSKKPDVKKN
Outline: (§1)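 HepG2-ARE-C8 cells stably carrying ARE-luciferase, grown in DMEM with 10% FBS at 37 °C and 5% CO2. Seeded at 5 × 10^4 cells/well, left overnight, then given compound diluted from a 10 mM DMSO stock for 24 h. Cells lysed and luciferase read as RLU. Inductivity = (RLUtest − RLUblank)/(RLUcontrol − RLUblank), with DMSO as control. Mean ± SEM of three experiments.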

[2] = molecular target: T1, Nuclear factor erythroid 2-related factor 2 (Homo sapiens); assay: Activation of Nrf2 in human HepG2-ARE-C8 cells assessed as induction of ARE-mediated luciferase activity at 1 uM after 24 hrs by luciferase reporter gene assay relative to control; outline: as §1
[3] = molecular target: T1, Nuclear factor erythroid 2-related factor 2 (Homo sapiens); assay: Activation of Nrf2 in human HepG2-ARE-C8 cells assessed as induction of ARE-mediated luciferase activity at 20 uM after 24 hrs by luciferase reporter gene assay relative to control; outline: as §1
HepG2 = assay: Cytotoxicity against human HepG2 cells at 80 uM after 24 hrs by MTT assay; conditions: hepg2, 24 h
[4] = molecular target: T1, Nuclear factor erythroid 2-related factor 2 (Homo sapiens); assay: Activation of Nrf2 in human HepG2-ARE-C8 cells assessed as induction of ARE-mediated luciferase activity at 40 uM after 24 hrs by luciferase reporter gene assay relative to control; outline: as §1
[5] = molecular target: T1, Nuclear factor erythroid 2-related factor 2 (Homo sapiens); assay: Activation of Nrf2 in human HepG2-ARE-C8 cells assessed as induction of ARE-mediated luciferase activity at 0.01 uM after 24 hrs by luciferase reporter gene assay relative to control; outline: as §1
[6] = molecular target: T1, Nuclear factor erythroid 2-related factor 2 (Homo sapiens); assay: Activation of Nrf2 in human HepG2-ARE-C8 cells assessed as induction of ARE-mediated luciferase activity at 0.1 uM after 24 hrs by luciferase reporter gene assay relative to control; outline: as §1

Fc1ccc(-c2nc(-c3cccnc3)no2)cc1F
Activity [1]: 4.15 | Activity [2]: 2.02 | Activity [3]: 3.15 | Activity (HepG2): Non-Toxic | Activity [4]: 3.15 | Activity [5]: 1.45 | Activity [6]: 1.71

Fc1ccc(-c2nc(-c3ncccn3)no2)cc1F
Activity [1]: 5.82 | Activity [2]: 1.07 | Activity [3]: 2.05 | Activity (HepG2): Non-Toxic | Activity [4]: 2.95 | Activity [5]: 0.92 | Activity [6]: 1.06

Fc1ccc(-c2nc(-c3ccc4[nH]cnc4c3)no2)cc1Cl
Activity (HepG2): Non-Toxic

Fc1ccccc1-c1nc(-c2ccc3nc[nH]c3c2)no1
Activity [1]: 19.1 | Activity [2]: 12 | Activity [3]: 12.7 | Activity (HepG2): Non-Toxic | Activity [4]: 15 | Activity [5]: 2.01 | Activity [6]: 4.51

Fc1cc(F)c(-c2nc(-c3ccc4nc[nH]c4c3)no2)cc1F
Activity [1]: 7.92 | Activity [2]: 2.15 | Activity [3]: 3.95 | Activity (HepG2): Non-Toxic | Activity [4]: 4.36 | Activity [5]: 1.55 | Activity [6]: 1.86

Fc1ccc(-c2nc(-c3ccc4nc[nH]c4c3)no2)cc1Cl
Activity [1]: 12.5 | Activity [2]: 3.22 | Activity [3]: 7.53 | Activity [4]: 9.59 | Activity [5]: 1.04 | Activity [6]: 3.88

Fc1cccc(-c2noc(-c3ccc(F)c(F)c3)n2)c1
Activity [1]: 5.46 | Activity [2]: 2.05 | Activity [3]: 2.76 | Activity (HepG2): Non-Toxic | Activity [4]: 3.45 | Activity [5]: 0.92 | Activity [6]: 1.81

CC(=O)c1ccc(-c2noc(-c3ccc(F)c(F)c3)n2)cc1
Activity [1]: 5.01 | Activity [2]: 2.04 | Activity [3]: 2.61 | Activity (HepG2): Non-Toxic | Activity [4]: 3.78 | Activity [5]: 1.25 | Activity [6]: 2.03

Fc1ccc(-c2nc(-c3cnccn3)no2)cc1F
Activity [1]: 3.35 | Activity [2]: 1.95 | Activity [3]: 1.81 | Activity (HepG2): Non-Toxic | Activity [4]: 2.83 | Activity [5]: 1.13 | Activity [6]: 1.43

Fc1ccc(-c2nc(-c3cccc4[nH]ccc34)no2)cc1F
Activity [1]: 4.02 | Activity [2]: 2.01 | Activity [3]: 2.36 | Activity (HepG2): Non-Toxic | Activity [4]: 3.77 | Activity [5]: 0.83 | Activity [6]: 1.88

Fc1ccc(-c2nc(-c3ccc4nc[nH]c4c3)no2)cc1Br
Activity [1]: 4.84 | Activity [2]: 1.89 | Activity [3]: 3.46 | Activity (HepG2): Non-Toxic | Activity [4]: 3.92 | Activity [5]: 1.68 | Activity [6]: 1.36

Fc1cccc(-c2nc(-c3ccc4nc[nH]c4c3)no2)c1F
Activity [1]: 16.5 | Activity [2]: 3.7 | Activity [3]: 4.55 | Activity (HepG2): Non-Toxic | Activity [4]: 10.7 | Activity [5]: 1.77 | Activity [6]: 2.22

Clc1ccc(-c2nc(-c3ccc4nc[nH]c4c3)no2)cc1
Activity [1]: 14.1 | Activity [2]: 1.64 | Activity [3]: 15.5 | Activity (HepG2): Non-Toxic | Activity [4]: 18.5 | Activity [5]: 0.33 | Activity [6]: 0.72

Fc1ccc(F)c(-c2nc(-c3ccc4nc[nH]c4c3)no2)c1
Activity [1]: 21.9 | Activity [2]: 5.24 | Activity [3]: 16.9 | Activity (HepG2): Non-Toxic | Activity [4]: 20.2 | Activity [5]: 2.31 | Activity [6]: 4.15

Fc1ccc(-c2noc(-c3ccc(F)c(F)c3)n2)cc1
Activity [1]: 6.93 | Activity [2]: 2.05 | Activity [3]: 3.75 | Activity (HepG2): Non-Toxic | Activity [4]: 5.68 | Activity [5]: 1.76 | Activity [6]: 2.12

Fc1ccc(-c2nc(-c3ccccc3Br)no2)cc1F
Activity [1]: 3.63 | Activity [2]: 1.76 | Activity [3]: 1.98 | Activity (HepG2): Non-Toxic | Activity [4]: 2.63 | Activity [5]: 0.58 | Activity [6]: 1.16

COc1cc(OC)cc(-c2noc(-c3ccc(F)c(F)c3)n2)c1
Activity [1]: 4.45 | Activity [2]: 2.15 | Activity [3]: 3.45 | Activity (HepG2): Non-Toxic | Activity [4]: 3.55 | Activity [5]: 1.87 | Activity [6]: 1.91
